High-throughput results (PubChem)
The list is not random: actives were taken first. Their share in the collection is about 2%.
TROY NFkB inh: inhibitors of TROY-dependent NF-kB signaling. Q293 LMP1-TROYcd NF-kB luciferase reporter, 4 h. inhibition, % at 10 µM. hit rate 0.98% among 360,000. AID 1347056;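 active = compounds whose plate-normalised and pattern-corrected inhibition of the luciferase reporter signal at the single screening dose is 50% or more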
NR2E3 ag-1: human photoreceptor-specific nuclear receptor agonism. CHO-S Gal4-NCOR/VP16-NR2E3 two-hybrid, luciferase. inhibition of corepressor binding, % at 3.98 µM. hit rate 0.35% among 360,000. AID 602229;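 active = inhibition above the mean of all tested compounds plus 3 SD, cut at about 70% in these data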;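 also: 0% = DMSO with NR2E3 transfected cells and 100% = cells lacking NR2E3 construct; higher means lower luciferase signal from less NR2E3 corepressor binding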
Target sequence (Q9Y5X4 whole entry, looked up, the tested form may be a part): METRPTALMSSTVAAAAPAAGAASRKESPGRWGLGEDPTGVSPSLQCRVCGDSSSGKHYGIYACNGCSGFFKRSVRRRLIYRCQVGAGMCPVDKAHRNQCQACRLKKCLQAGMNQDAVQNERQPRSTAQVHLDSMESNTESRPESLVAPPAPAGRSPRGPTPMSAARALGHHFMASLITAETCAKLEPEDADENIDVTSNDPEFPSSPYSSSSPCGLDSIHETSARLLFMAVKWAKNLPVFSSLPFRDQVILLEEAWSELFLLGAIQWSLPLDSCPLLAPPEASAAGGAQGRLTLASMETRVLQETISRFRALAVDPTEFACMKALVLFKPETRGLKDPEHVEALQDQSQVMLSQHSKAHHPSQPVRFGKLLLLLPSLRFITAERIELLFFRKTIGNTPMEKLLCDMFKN
HIF act: HIF pathway transcriptional activation | U2OS HRE-luciferase reporter, luminescence; normalized: DMSO 0%, desferrioxamine 100% | hit rate 0.32% among 300,000 | activation, % at 7.5 µM (by protocol) | AID 1910;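 active = mean activation of at least 10% of the iron chelator positive control signal, with at least half of replicates also reaching 10%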
NR2E3 ag-2: NR2E3 (human) agonism; hit rate 0.12% among 320,000; Q9Y5X4; inhibition of corepressor binding, % at 4.78 µM; GST-NR2E3/biotin-RetCOR TR-FRET, 1536-well;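 active = percent inhibition above the cutoff of mean plus 3 SD of all tested compounds, set per screening campaign, cut at about 20% in these data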;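 also: 0% = DMSO wells and 100% = biotin wells as full block of FRET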
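system = GST-tagged NR2E3 plus biotinylated RetCOR corepressor | input = 1.35 nM GST-NR2E3 | also added = 7 nM biotin-RetCOR | schedule = 5 h incubation at 4 °C | measured by = TR-FRET with europium anti-GST and streptavidin-D2, 340 nm excitation | read-out = percent loss of FRET ratio relative to control wells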
EBV LMP1 NFkB: inhibitors of Epstein-Barr LMP1-induced NF-kappaB reporter. LMP1-induced NF-kappaB luciferase reporter cells, luminescence. hit rate 0.69% among 350,000. inhibition, % at 12.5 µM. AID 504558; in the data active = inhibition above about 41%;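 also: 0% = neutral control wells and 100% = reference inhibitor control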
NR2E3 ag confirm: NR2E3 agonism confirmed in two-hybrid assay | shares compounds with NR2E3 ag-1 | CHO-S mammalian two-hybrid NR2E3-NCOR, luciferase luminescence | inhibition, % at 3.98 µM | hit rate 51% among 2,300 | AID 624378;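 active = average inhibition above a cutoff equal to the mean inhibition of all tested compounds plus one SD, cut at about 70% in these data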;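 also: 0% = DMSO in NR2E3 cells and 100% = DMSO in cells lacking NR2E3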
GAL4-VP16 luc: counter-screen for NR2E3 agonists: GAL4-VP16 reporter inhibitors; inhibition, % at 3.98 µM; AID 624379; hit rate 29% among 2,300; CHO-S GAL4-VP16 luciferase reporter, luminescence; shares compounds with NR2E3 ag-1;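 active = mean inhibition above a cutoff equal to the average over all tested compounds plus one standard deviation, cut at about 70% in these data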;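 also: luciferase from a UAS reporter driven by GAL4-VP16 transactivation; 0% = DMSO with VP16-transfected cells and 100% = DMSO with cells lacking VP16; higher means less reporter light so more repression of VP16 activity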
* = called active by the depositor; ? = inconclusive; . = no result given.

SMILES	TROY NFkB inh	NR2E3 ag-1	HIF act	NR2E3 ag-2	EBV LMP1 NFkB	NR2E3 ag confirm	GAL4-VP16 luc
Cc1ccc(S(=O)(=O)Nc2c(C)n(C)n(-c3ccccc3)c2=O)c(C)c1	0	1	2	-1	10	.	.
Cc1cc(C(=O)NNc2ccccc2F)no1	-5	50	2	-4	-25	48	0
CCc1cc(C(=O)NC2CCCN(Cc3ccccc3F)C2)n(C)n1 (stereo not drawn)	23	69	0	-1	16	37	44
Cc1nnnn1/C(=C\c1ccccc1)C(=O)OCC(=O)Nc1ccc(Cl)cc1F	65*	61	1	-2	-4	49	5
Cc1cccc(C)c1N1CCN(C(c2cc3ccccc3o2)c2nnnn2C(C)(C)C)CC1 (stereo not drawn)	27	75*	.	.	.	84*	67
c1ccc(C(Cc2nc(-c3ccncc3)no2)c2ccccc2)cc1	10	64	0	-2	3	75*	56
Fc1ccc2nc(Nc3nc4cc5c(cc4s3)OCO5)sc2c1	-58	-52	4	0	-31	.	.
COc1ccc(-n2ncc3c(N(C)C4CCCCC4)ncnc32)cc1	91*	79*	-2	9	52*	60	38
CCCn1c2ccccc2c2cnn(CC(=O)NC3CCCCC3C)c(=O)c21 (stereo not drawn)	-1	-24	0	-3	-4	.	.
Cc1nnc(N/N=C/c2ccc(Br)cc2)n1N	-24	57	-2	1	0	-7	6
CC(C)C[C@@H](COCc1cccc(Cl)c1)N1CCN(C(=O)c2ccc(C(F)(F)F)cc2)CCC1=O	3	-12	.	.	.	.	.
O=S(=O)(/C(=C\c1ccc(C(F)(F)F)cc1)c1nc2ccccc2[nH]1)c1ccccc1	54*	91*	.	.	1	96*	-12
COc1ccc(Oc2nc(-c3ccccn3)ncc2OC)cc1	4	73*	0	1	9	21	-26
O=C(NC(Nc1nc2ccc([N+](=O)[O-])cc2s1)(C(F)(F)F)C(F)(F)F)c1ccccc1Cl	66*	98*	0	6	53*	97*	90*
CN(C)c1ccc(/C=C/c2ccc3ccccc3[n+]2C)cc1	63*	52	7	-28	22	87*	52
COc1ccc(CCNC(=O)c2nnn(-c3ccc4c(c3)OCCO4)c2N)cc1OC	87*	66	-3	1	50*	51	24
Cc1ccccc1N1CCN(C2CCCN(C(=O)c3cn4cccc(C)c4n3)C2)CC1 (stereo not drawn)	20	12	0	.	9	.	.
COc1ccc2sc3cccc(NCCN(C)C)c3c(=O)c2c1	-44	-30	.	.	.	.	.
CCCCCCC(=O)N1C/C=C\C(c2ccc(OC)cc2)N(Cc2ccc(F)cc2)C(=O)C1 (stereo not drawn)	10	60	-13	-2	3	61	43
CCN1/C(=C/c2sc(-c3ccccc3C)c[n+]2C)Sc2ccccc21	47	90*	-1	.	23	99*	85*
Nc1nc2cc(Cl)ccc2cc1C(=O)NCCCc1ccccc1	5	82*	.	.	.	87*	78*
CN(CC(=O)Nc1cc(Cl)ccc1-n1cncn1)Cc1ccccc1N1CCOCC1	3	-17	.	.	4	.	.
Cc1cccc(NC(=O)c2ccc(NS(=O)(=O)c3cccc4cccnc34)cc2)c1	5	15	.	.	6	.	.
Cc1noc(C)c1CSCC(=O)N1CCN(c2ccc(F)cc2)CC1	6	18	-1	0	8	.	.
COc1cccc(OCCn2cc(C(C)=O)c3ccccc32)c1	2	65	-27	5	10	80*	64
SMILES	TROY NFkB inh	NR2E3 ag-1	HIF act	NR2E3 ag-2	EBV LMP1 NFkB	NR2E3 ag confirm	GAL4-VP16 luc
COc1ccccc1C(=O)NCCCNC(=O)c1cccnc1	0	14	0	5	0	.	.
CCOc1cc(C)c(S(=O)(=O)Nc2ccc3cn[nH]c3c2)cc1C	32	91*	0	-3	6	86*	70
CCOc1ccc(CN(C)c2ccc(S(=O)(=O)N3CCN(C)CC3)cc2[N+](=O)[O-])cc1OC	23	66	.	3	21	78*	69
CCCCNc1c(-c2ccc(OC)c(SC3CCCCC3)c2)nc2ccc(C)cn12	13	61	.	.	25	46	26
COCCCNC(=S)N1CCN(c2nc(-c3ccc(Cl)cc3)cs2)CC1	27	65	.	.	30	73*	53
Cc1ccc(NC(=O)C(C)c2cccc(C(=O)c3ccccc3)c2)cc1O (stereo not drawn)	33	65	0	1	14	95*	80*
O=C(Cc1ccc(Br)cc1)Nc1ncc([N+](=O)[O-])s1	21	72*	4	1	-18	97*	60
CC(=O)OCC1=C(C(=O)O)N2C(=O)C(NC(=O)c3ccc(COc4cccc(Cl)c4Cl)o3)C2SC1 (stereo not drawn)	13	-3	0	2	-3	.	.
COc1ccccc1NC(=S)NN=C(C)c1ccccn1	-61	78*	.	.	?	-26	-1
CC1(C(=O)Nc2ccc(Cl)c(Cl)c2)CCN1C(=O)Cc1ccc(-c2ccccc2)cc1 (stereo not drawn)	19	68	.	.	.	93*	73*
O=C(NCCS(=O)(=O)NCc1ccc2c(c1)OCO2)c1ccccc1	-19	-2	0	2	0	.	.
CCOC(=O)c1c(/N=C/C2=C(O)CCCC2=O)sc(C)c1C	-39	8	0	-2	4	.	.
Cc1cc(C(=O)COC(=O)c2ccc(O)cc2O)c(C)n1-c1ccc(OC(F)F)cc1	3	55	.	.	17	3	25
Cn1c(NCc2ccccc2)nc2cc(-c3ccccc3)sc2c1=O	-27	-13	.	.	.	.	.
CC1=[N+](C)c2c(ccc3cccnc23)C1(C)C	45	92*	.	.	20	99*	85*
CCc1ccc(CN(C)C(=O)c2cc(COc3c(F)cccc3F)on2)cc1	-56	-24	1	2	0	.	.
Cn1cc(CNCc2ccc(OC(F)(F)F)cc2)c(-c2ccc3c(c2)OCCO3)n1	20	76*	1	-2	10	90*	79*
O=C(COC(=O)c1ccc(F)c(S(=O)(=O)N2CCOCC2)c1)Nc1ccc2[nH]c(=O)[nH]c2c1	-18	9	.	-2	-1	.	.
COc1ccccc1CNC(=O)COC(=O)c1ccccc1-c1ccccc1	10	31	0	-1	-1	.	.
CC[C@H](C)[C@@H]1NC(=O)[C@@H](CC(C)C)NC(=O)[C@H](C(C)C)NC(=O)[C@H]2CSSC[C@H](NC1=O)C(=O)N2	86*	102*	.	.	.	100*	98*
CCOC(=O)[C@]12CCCC=C1N(Cc1cccc3ccccc13)C(=O)[C@H](CC(=O)N1CCOCC1)C2	9	1	.	.	.	.	.
